The text below walks through data of ChEMBL document CHEMBL1681758, “Synthesis and in vitro anti-HSV-1 activity of a novel Hsp90 inhibitor BJ-B11” (Bioorg Med Chem Lett, 2011).

What is called EC50 is the concentration at which the effect is half-maximal. As usually defined, the CC50 is the concentration at which the toxic effect on the cells reaches its halfway point.

The source made the active and inactive calls. No cut-off for these calls is given here.

For series [1], the system named is Human alphaherpesvirus 1. Description: Antiviral activity against HSV1 infected in african green monkey Vero cells assessed as inhibition DNA synthesis at 1 uM after 24 hrs by RT-PCR analysis. It is filed as functional, organism-based. In outline:
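Vero monolayer infected with HSV-1 (MOI = 1) with or without 1 µM compound. DNA extracted at 24 hpi; UL52 quantified by real-time PCR. Mean ± SD, n = 3; Student's t-test against untreated controls.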

Series [2] relates to Human alphaherpesvirus 1. Description: Antiviral activity against HSV1 infected in african green monkey Vero cells assessed as inhibition of viral replication by plaque reduction assay. It is filed as functional, organism-based. Particulars: Human alphaherpesvirus 1, Vero. In outline: (§1)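 Vero cells; plaque reduction assay at concentrations found non-cytotoxic by MTT. EC50 is the concentration inhibiting 50% of HSV replication. Mean ± SD of three independent experiments.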
On the technique in general: Plaques are areas of infected cells; plaque reduction assays count them against a control.

The test system of another series is Coxsackievirus B3. Nature of the series: Antiviral activity against Coxsackievirus B3 infected in african green monkey Vero cells assessed as inhibition of virus-induced cytopathic effect. It is filed as functional, organism-based.
Series [3] relates to Human alphaherpesvirus 1. Nature of the series: Antiviral activity against HSV1 infected in african green monkey Vero cells assessed as reduction of UL54 expression at 1 uM after up to 24 hrs by RT-PCR analysis. It is filed as functional, organism-based. The method in brief: (§2)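 Vero monolayer infected with HSV-1 (MOI = 1) with or without 1 µM compound. RNA extracted at 3, 6 and 12 hpi, reverse transcribed, and serially diluted cDNA used for real-time PCR of UL54, UL52 and UL27. Mean ± SD, n = 3; Student's t-test against untreated controls.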

Series [4] deals with Human alphaherpesvirus 1. Description: Antiviral activity against HSV1 infected in african green monkey Vero cells assessed as log reduction of viral yield at 1 uM treated after 24 hrs post infection by plaque assay. It is filed as functional. The method in brief:
(§3)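 HSV-1 at MOI = 1 in Vero cells, compound at 1 µM in time-of-addition and time-of-removal schedules. Cultures harvested at 24 hpi; virus yield titrated by plaque assay.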

In series [5] the test system is Human alphaherpesvirus 1. Nature of the series: Antiviral activity against HSV1 infected in african green monkey Vero cells assessed as log reduction of viral yield at 1 uM after drug washout by plaque assay. It is filed as functional. The method in brief: as §3
Series [6] in a line: Cytotoxicity against african green monkey Vero cells by MTT assay. Particulars: chlorocebus sabaeus. It is filed as cell-based. In outline: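 Vero cells; MTT viability read-out. CC50 taken as concentration reducing cell viability by 50%. Mean ± SD of three independent experiments.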
Series [7] is described as follows: Therapeutic index, ratio of CC50 for african green monkey Vero cells to EC50 for HSV1. It is filed as cell-based. Conditions: read-out: TI. The method in brief:
(§4)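 TI calculated as CC50 (Vero, MTT) divided by EC50 (Vero, plaque reduction) for the respective HSV type.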

Series [8] concerns Human alphaherpesvirus 2. Description: Antiviral activity against HSV2 infected in african green monkey Vero cells assessed as inhibition of virus-induced cytopathic effect. It is filed as functional, organism-based.
The next series has as its system Influenza A virus. Nature of the series: Antiviral activity against Influenza A virus H1N1 infected in african green monkey Vero cells assessed as inhibition of virus-induced cytopathic effect. It is filed as functional, organism-based. (In general: Cytopathic effects are the visible damage that an infection or toxin causes in cultured cells.)
The subject of series [9] is Human alphaherpesvirus 1. Description: Antiviral activity against HSV1 infected in african green monkey Vero cells assessed as log reduction of viral yield at 1 uM treated after 6 hrs post infection by plaque assay. It is filed as functional. The method in brief:
as §3

The subject of series [10] is Human alphaherpesvirus 2. Description: Antiviral activity against HSV2 infected in african green monkey Vero cells assessed as inhibition of viral replication by plaque reduction assay. It is filed as functional, organism-based. Particulars: Human alphaherpesvirus 2, Vero. In outline: as §1
The test system of series [11] is Human alphaherpesvirus 1. Description: Antiviral activity against HSV1 infected in african green monkey Vero cells assessed as inhibition of virus-induced cytopathic effect. It is filed as functional, organism-based.
In another series the test system is Human orthopneumovirus. Description: Antiviral activity against Human respiratory syncytial virus infected in african green monkey Vero cells assessed as inhibition of virus-induced cytopathic effect. It is filed as functional, organism-based.
A short description of series [12]: Therapeutic index, ratio of CC50 for african green monkey Vero cells to EC50 for HSV2. It is filed as cell-based. Particulars: read-out: TI. In outline: as §4
The subject of series [13] is Human alphaherpesvirus 1. Nature of the series: Antiviral activity against HSV1 infected in african green monkey Vero cells assessed as reduction of UL27 expression at 1 uM after up to 24 hrs by RT-PCR analysis. It is filed as functional, organism-based. The method in brief: as §2
Series [14] has as its system Human alphaherpesvirus 1. Nature of the series: Antiviral activity against HSV1 infected in african green monkey Vero cells assessed as reduction of UL52 expression at 1 uM after up to 24 hrs by RT-PCR analysis. It is filed as functional, organism-based. In outline: as §2
Series [15] relates to Human alphaherpesvirus 1. Description: Antiviral activity against HSV1 infected in african green monkey Vero cells assessed as log reduction of viral yield at 1 uM treated after 9 hrs post infection by plaque assay. It is filed as functional. The method in brief:
as §3

On to `CC(=O)OC1CCC(Nc2cc(-n3nc(C)c4c3CC(C)(C)CC4=O)ccc2C(N)=O)CC1` (stereo unspecified), for which the inhibition result in the series with Human alphaherpesvirus 1 [1], in the series on Human alphaherpesvirus 2 [8] and in the series with Human alphaherpesvirus 1 [11] was “Active” throughout. In addition, the EC50 was found to be 420 nM with Human alphaherpesvirus 1 [2] and 600 nM in the series on Human alphaherpesvirus 2 [10]. Further, the inhibition entry in the series with Coxsackievirus B3, with Influenza A virus and with Human orthopneumovirus was “inactive” each time. In the series with Human alphaherpesvirus 1 [3], the result was inactive. In addition, the PFU/ml in the series with Human alphaherpesvirus 1 [4] came out at 7.09; in the series on Human alphaherpesvirus 1 [5], 6.14; with Human alphaherpesvirus 1 [9], 7.13; with Human alphaherpesvirus 1 [15] it was 6.67. The molecule further displayed a CC50 in series [6] of 35500 nM. In addition, the selectivity ratio in series [7] amounted to 84.5; in [12] it was 59.2. Also, the result with Human alphaherpesvirus 1 [13] and with Human alphaherpesvirus 1 [14] was Active.
`Nc1nc2c(ncn2COCCO)c(=O)[nH]1` [ACYCLOVIR]: the EC50 in the series with Human alphaherpesvirus 1 [2] came out at 1160 nM; in the series on Human alphaherpesvirus 2 [10], 1720 nM. Besides, the result in the series with Human alphaherpesvirus 1 [3] was inactive. In addition, the cytotoxic concentration (CC50) in series [6] is > 200000 nM. Moreover, the values for the selectivity ratio in series [7] and in series [12] were > 172 and > 116, respectively. The result with Human alphaherpesvirus 1 [13] and in the series with Human alphaherpesvirus 1 [14] was Active.
